Active and inactive are the calls of the source. No cut-off for these calls is given here.
System: L6
Test: Stimulation of [3H]2-deoxyglucose uptake in rat L6 cells at 10 uM incubated for 16 hrs by scintillation counting method
Type: functional, cell-based
Summary of the method: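 L6 myotubes incubated with the compound […]; insulin at 100 nM for 20 min served as the positive control. Uptake of ³H-2-deoxyglucose measured and expressed as fold stimulation relative to the control condition.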

Row | Compound | Activity
1 | COC(=O)c1c(SC)cc(-c2ccc(F)cc2)c2c1-c1cn(-c3ccccc3)nc1CC2 | inactive
2 | COC(=O)c1c(S(C)(=O)=O)cc(-c2ccc(F)cc2)c2c1-c1cn(-c3ccccc3)nc1CC2 | inactive
